From ChEMBL document CHEMBL4257464, “Development of NMR and thermal shift assays for the evaluation of Mycobacterium tuberculosis isocitrate lyase inhibitors” (Medchemcomm, 2017) come the findings set out here.

Activity calls are given as the source filed them. No cut-off for these calls is given here. Where a SMILES comes first, the peptide text is derived from it. The star is where a group is joined. Cbz = O=C(OCc1ccccc1)*

Broadly, the ΔTm is the change in melting temperature against a reference sample. For orientation: IC50 means the concentration that gives 50% inhibition.

In assay [1] the target is T1, Isocitrate lyase 1 (Mycobacterium tuberculosis (strain CDC 1551 / Oshkosh)) (UniProt P9WKK6).
T1 sequence (whole entry): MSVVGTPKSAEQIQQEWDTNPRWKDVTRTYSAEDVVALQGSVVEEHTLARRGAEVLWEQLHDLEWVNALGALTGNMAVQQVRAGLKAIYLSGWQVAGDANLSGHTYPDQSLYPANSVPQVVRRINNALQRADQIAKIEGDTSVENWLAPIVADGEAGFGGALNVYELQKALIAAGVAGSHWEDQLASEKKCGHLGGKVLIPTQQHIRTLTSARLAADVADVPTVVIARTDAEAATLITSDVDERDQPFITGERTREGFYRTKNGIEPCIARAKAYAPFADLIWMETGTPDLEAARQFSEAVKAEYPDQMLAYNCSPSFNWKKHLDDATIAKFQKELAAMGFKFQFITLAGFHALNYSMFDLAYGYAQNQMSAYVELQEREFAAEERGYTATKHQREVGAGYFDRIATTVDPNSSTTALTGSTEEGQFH
Briefly: Inhibition of Mycobacterium tuberculosis ICL1 expressed in Escherichia coli BL21(DE3) at 100 uM using DL-isocitrate as substrate incubated for 25 mins in presence of MgCl2 by 1H NMR method. Put shortly:
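Direct 1H NMR time course at 500 MHz, 300 K, with excitation-sculpting water suppression. Sample: 190 nM ICL1, 1 mM DL-isocitrate, 5 mM MgCl2, 100 μM inhibitor, 50 mM Tris-D11 pH 7.5 in 90% H2O/10% D2O. Substrate consumption and product formation are tracked directly. Initial rates come from linear fits up to 20% turnover. Run in triplicate.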

Assay [2] addresses T1, Isocitrate lyase 1 (Mycobacterium tuberculosis (strain CDC 1551 / Oshkosh)). The assay can be described thus: Binding affinity to Mycobacterium tuberculosis ICL1 expressed in Escherichia coli BL21(DE3) assessed as increase in melting temperature at 1 mM in presence of MgCl2 by SYPRO orange dye based fluorescence assay.
In assay [3] the target is T2, Isocitrate lyase 1 (Mycobacterium tuberculosis (strain CDC 1551 / Oshkosh), UniProt P9WKK6).
T2 sequence (P9WKK6 whole entry): T1 sequence (whole entry)
Briefly: Inhibition of Mycobacterium tuberculosis ICL1 expressed in Escherichia coli BL21(DE3) using DL-isocitrate as substrate incubated for 25 mins in presence of MgCl2 by 1H NMR method. Summed up:
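1H NMR assay at 500 MHz, 300 K, water-suppressed spectra recorded over time. Sample: 190 nM ICL1, 1 mM DL-isocitrate, 5 mM MgCl2, varying inhibitor concentrations, 50 mM Tris/Tris-D11 pH 7.5 in 90% H2O/10% D2O. Initial rates from linear fits up to 20% turnover; IC50 from a 3-parameter sigmoid fit. Triplicate measurements, errors given as SD.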

Assay [4] deals with T1, Isocitrate lyase 1 (Mycobacterium tuberculosis (strain CDC 1551 / Oshkosh)). Briefly: Binding affinity to Mycobacterium tuberculosis ICL1 expressed in Escherichia coli BL21(DE3) assessed as melting temperature at 1 mM in presence of MgCl2 by SYPRO orange dye based fluorescence assay (reference value: 43 degC).
For assay [5], the target named is T2, Isocitrate lyase 1. The assay can be described thus: Inhibition of Mycobacterium tuberculosis ICL1.

Consider `CCOC(=O)c1oc2ccc(CC(=O)c3c(C)cc(O)cc3O)cc2c1C`, for which the inhibition entry in assay [1] was “inactive”.
The same measure, in the same setting: then `COc1cc(OC)c(C(=O)COC(=O)c2oc3ccccc3c2C)c(OC)c1`, with “inactive”.
For the compound `NC(Cc1c[nH]c2ccccc12)C(=O)NCc1ccco1` (stereo not given), the ΔTm in assay [2] was over 0.5 °C.
With `COc1ccc(C(=O)COC(=O)c2oc3ccc(OC)cc3c2C)c(OC)c1`, the inhibition entry in assay [1] is “inactive”.
Same read-out and setting: then `CCc1cc(C(=O)Cc2cc3ccccc3o2)c(O)cc1OC`, with “inactive”.
`Nc1ccc([C@H](O)[C@@H](N)CO)cc1`: the ΔTm in assay [2] was over 0.5 °C.
For the compound `CCOC(=O)c1cc2cc(CC(=O)c3ccc(OC)cc3O)ccc2o1`, in assay [1], the inhibition entry is “inactive”.
As to `COc1ccc(O)c(C(=O)CC(=O)c2ccccc2)c1`, the ΔTm in assay [2] was over 0.5 °C.
For the compound `CCOC(=O)c1ccc(CC(=O)c2oc3cc(O)ccc3c2C)o1`, the inhibition entry in assay [1] is “Active”. The IC50 in assay [3] was over 100 µM. Also, in assay [2], the ΔTm is over 0.5 °C.
For `O=C(COc1ccccc1Br)c1ccc(O)cc1O`, the ΔTm in assay [2] was over 0.5 °C.
Same read-out and setting: the same measure for `O=C(O)C1=CC=C(COc2ccc3ccc(=O)oc3c2)C1`: over 0.5 °C.
On to `COc1ccc(CC(=O)Nc2ccc(O)cc2C(=O)O)cc1`, for which the ΔTm in assay [2] was over 0.5 °C.
As to `CCCc1cc(C(=O)Cc2cc3ccccc3o2)c(O)cc1O`, the ΔTm in assay [2] was over 0.5 °C.
Same read-out and setting: then `COc1ccc(OCC(=O)c2c(O)cc(O)cc2O)cc1`, with over 0.5 °C.
Take `CC(C)[C@H](NC(=O)COc1ccc(C(=O)COc2ccccc2)c(O)c1)C(=O)O`: in assay [2], the ΔTm is over 0.5 °C.
Still for that read-out and setting: then `O=C(O)CNC(=O)c1ccc(NC(=O)/C(=C/c2ccccc2)NC(=O)c2ccccc2)cc1`, with over 0.5 °C.
Regarding `CCOC(=O)c1cc2cc(CC(=O)c3ccc(O)cc3O)ccc2o1`, the inhibition result in assay [1] is “Active”. In assay [3], the IC50 is over 100 µM. Also, in assay [2], the ΔTm is over 0.5 °C.
Regarding `CCCCCCc1cc(C(=O)Cc2cc3ccccc3o2)c(O)cc1O`, the inhibition result in assay [1] is “inactive”.
Take `CC(C)C(NC(=O)OCc1ccccc1)C(=O)NCC(=O)NC(Cc1c[nH]c2ccccc12)C(=O)O` (stereo not drawn) (Cbz-Val-Gly-Trp-OH; configuration not given here): the shift in melting temperature (ΔTm) in assay [2] is over 0.5 °C.
As to `CCCc1cc(C(=O)Cc2cc3ccccc3o2)c(O)cc1OC`, the inhibition result in assay [1] was “inactive”.
On to `C=C(CC(=O)O)C(=O)O` [ITACONATE], for which, in assay [4], the Tm was found to be 53.3 °C. The inhibition entry in assay [1] was “Active”. Besides, the IC50 in assay [3] is 29.4 µM.
`Cc1ccc(C(=O)CC(=O)c2ccco2)c(O)c1`: the ΔTm in assay [2] was over 0.5 °C.
Take `COc1ccc2oc(C(=O)OCC(=O)c3ccc(C)s3)c(C)c2c1`: the inhibition result in assay [1] is “inactive”.
With `CC(Oc1ccc2c3c(c(=O)oc2c1)CCC3)C(=O)NCC1CCC(C(=O)O)CC1` (stereo not given), the ΔTm in assay [2] is over 0.5 °C.
Regarding `O=C(O)COc1ccc(C(=O)Cc2ccc3c(c2)OCCCO3)c(O)c1`, the ΔTm in assay [2] was over 0.5 °C.
On to `COC(=O)/C=C/C(=O)c1ccc(OC)cc1`, for which the Tm in assay [4] was determined as 37.6 °C. Moreover, the IC50 in assay [5] was determined as 30.9 µM; in assay [3], 250 µM. In addition, the inhibition result in assay [1] is “inactive”.
Regarding `CCCCc1cc(C(=O)Cc2cc3ccccc3o2)c(O)cc1O`, the inhibition result in assay [1] is “inactive”.
Consider `O=C(O)C(=O)CBr` [BROMOPYRUVATE], for which the Tm in assay [4] is 52.5 °C. Besides, the inhibition result in assay [1] is “Active”. Also, the 50% inhibitory concentration (IC50) in assay [3] amounted to 17.5 µM.
As for `O=C(Cc1ccc2cccnc2c1)c1ccc(O)cc1O`, the ΔTm in assay [2] is over 0.5 °C.
For `O=C(O)CC[N+](=O)[O-]`, the Tm in assay [4] is 40.9 °C. For the same compound, the inhibition result in assay [1] is “Active”. For the same compound, the IC50 in assay [3] was determined as 14.7 µM.
In the case of `Nc1ccc(C(=O)CC(=O)Nc2cc(C(=O)O)cc(C(=O)O)c2)cc1`, the ΔTm in assay [2] was over 0.5 °C.
On to `NC(CC(=O)O)c1cccnc1` (stereo not given), for which the ΔTm in assay [2] was over 0.5 °C.
